Results collected from several papers.
Compare with care: the assays were run in different laboratories. ≈ marks a conversion by molar mass, not a printed value.
Organism: Klebsiella pneumoniae

C[C@@H](O)[C@H]1C(=O)N2C(C(=O)O)=C(SCCNC=N)C[C@H]12
MIC (microbial growth, broth dilution): 0.5 mg/L

Cc1[nH]c(C(=O)Nc2ccc(C(=O)NCc3n[nH]c(=O)o3)cc2N2CCN(C(=O)OC(C)(C)C)CC2)c(Cl)c1Cl
MIC (microbial growth, broth dilution; ATCC700603): > 32 mg/L

O=C(O)c1cn(C2CC2)c2cc(N3CCNCC3)c(F)cc2c1=O
MIC (microbial growth; ATCC700603): 32 µM

C[C@@H](O)[C@H]1C(=O)N2C(C(=O)O)=C(SCCN=CN)C[C@H]12
inhibition zone (microbial growth, disc diffusion; 2000 µg/mL, 24 h): 20.5 mm

C[C@@H](O)[C@H]1C(=O)N2C(C(=O)O)=C(SCCN=CN)C[C@H]12
MIC90 (microbial growth, broth dilution; clinical isolate): 256 mg/L (≈ 855 µM)

COc1cc(C=Nc2ccccc2Br)ccc1O
inhibition zone (microbial growth, disc diffusion; 2000 µg/mL, 24 h): 14.7 mm

CCC(C)CCCC(=O)N[C@@H](CCN)C(=O)N[C@H](C(=O)N[C@@H](CCN)C(=O)N[C@H]1CCNC(=O)[C@H]([C@@H](C)O)NC(=O)[C@H](CCN)NC(=O)[C@H](CCN)NC(=O)[C@H](CC(C)C)NC(=O)[C@@H](CC(C)C)NC(=O)[C@H](CCN)NC1=O)[C@@H](C)O (stereo partly shown)
MIC (microbial growth, broth dilution): 0.5 mg/L

COc1cc(C=Nc2ccc(Cl)cc2Cl)ccc1O
inhibition zone (microbial growth, disc diffusion; 2000 µg/mL, 24 h): 15 mm

Cc1[nH]c(C(=O)Nc2ccc(C(=O)NCC(=O)O)cc2N2CC[C@@H](N)C2)c(Cl)c1Cl.Cl
MIC (microbial growth, broth dilution; ATCC700603): > 32 mg/L

CN[C@H](CC(C)C)C(=O)N[C@H]1C(=O)N[C@@H](CC(N)=O)C(=O)N[C@H]2C(=O)N[C@H]3C(=O)N[C@H](C(=O)N[C@H](C(=O)O)c4cc(O)cc(O)c4-c4cc3ccc4O)[C@H](O)c3ccc(c(Cl)c3)Oc3cc2cc(c3O[C@@H]2O[C@H](CO)[C@@H](O)[C@H](O)[C@H]2O[C@H]2C[C@](C)(N)[C@H](O)[C@H](C)O2)Oc2ccc(cc2Cl)[C@H]1O
MBC (microbial killing; ATCC27736): 1000 mg/L (≈ 690 µM)

COc1cc(C=Nc2ccc([N+](=O)[O-])cc2)ccc1O
inhibition zone (microbial growth, disc diffusion; 2000 µg/mL, 24 h): 14.4 mm

Cl.N[C@H]1CCN(c2cc(C(=O)NCC(=O)O)ccc2NC(=O)c2cc(Br)c(Br)[nH]2)C1
MIC (microbial growth, broth dilution; ATCC700603): > 32 mg/L

CC(C)(O/N=C(\C(=O)N[C@@H]1C(=O)N2C(C(=O)[O-])=C(C[n+]3ccccc3)CS[C@H]12)c1csc(N)n1)C(=O)O
MIC (microbial growth, broth dilution; ATCC13883; 20 h): < 0.5 mg/L
